Source: ChEMBL document CHEMBL5356984 (RSC Med Chem, 2023)

Experiments:
MCF7 [1] = test: Antiproliferative activity against human MCF7 cells assessed as inhibition of cell viability at 20 uM measured after 48 hrs by MTT assay relative to control; format: functional
MCF7 [2] = test: Antiproliferative activity against human MCF7 cells assessed as inhibition of cell viability measured after 48 hrs by MTT assay; format: functional, cell-based; conditions: MCF7, 48 h
How it was run: (§1)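 MTT cell viability read-out; IC50 obtained by non-linear regression of concentration–response data; values are mean ± SD of three independent experiments.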

HCC1806 = test: Antiproliferative activity against human HCC1806 cells assessed as inhibition of cell viability measured after 48 hrs by MTT assay; format: functional, cell-based; conditions: HCC1806, 48 h; how it was run: as §1
MDA-MB-231 = test: Antiproliferative activity against human MDA-MB-231 cells assessed as inhibition of cell viability measured after 48 hrs by MTT assay; format: functional, cell-based; conditions: MDA-MB-231, 48 h; how it was run: as §1
MDA-MB-468 = test: Antiproliferative activity against human MDA-MB-468 cells assessed as inhibition of cell viability measured after 48 hrs by MTT assay; format: functional, cell-based; conditions: MDA-MB-468, 48 h; how it was run: as §1
HEK-293T = test: Cytotoxicity against HEK293T cells assessed as cell growth inhibition measured after 48 hrs by MTT assay; format: functional, cell-based; conditions: Homo sapiens; how it was run: as §1
SK-BR-3 = test: Antiproliferative activity against human SK-BR-3 cells assessed as inhibition of cell viability measured after 48 hrs by MTT assay; format: functional, cell-based; conditions: SK-BR-3, 48 h; how it was run: as §1
BT-474 = test: Antiproliferative activity against human BT-474 cells assessed as inhibition of cell viability measured after 48 hrs by MTT assay; format: functional, cell-based; conditions: BT-474, 48 h; how it was run: as §1
[3] = Thermal stability of compound in boiling toluene at 120 degreeC assessed as time taken for compound decomposition at 1 mg/ml by HPLC analysis; format: physicochemical; conditions: read-out: T50

| Compound | inhibition at 20 µM (MCF7 [1]) | IC50 (MCF7 [2]) | IC50 (HCC1806) | IC50 (MDA-MB-231) | IC50 (MDA-MB-468) | IC50 (HEK-293T) | IC50 (SK-BR-3) | IC50 (BT-474) | half-life at 1 mg/ml [3] |
| --- | --- | --- | --- | --- | --- | --- | --- | --- | --- |
| COc1cc(/C=C/C(=O)/C=C/N(C)CCN(C)C)cc(OC)c1 | > 50% | 16.7 µM | 14.7 µM | 12.9 µM | > 20 µM |  |  |  |  |
| COC1=C2C[C@@H](C)C[C@H](OC)[C@H](O)[C@@H](C)/C=C(\C)[C@H](OC(N)=O)[C@@H](OC)/C=C\C=C(/C)C(=O)NC(=CC1=O)C2=O [GELDANAMYCIN] |  | 0.13 µM | 0.12 µM | 0.15 µM | 0.033 µM | 0.53 µM | 0.033 µM | 0.027 µM |  |
| COc1cc(/C=C/C(=O)/C=C/N2CCN(C)CC2)cc(OC)c1 | > 50% | 14.2 µM | 14.8 µM | 9.13 µM | > 20 µM |  |  |  |  |
| CO[C@@H]1[C@@H](OC(N)=O)[C@@H](O)[C@H](Oc2ccc3c(O)c(NC(=O)c4ccc(O)c(CC=C(C)C)c4)c(=O)oc3c2C)OC1(C)C [NOVOBIOCIN] |  |  |  |  |  | > 100 µM |  |  |  |
| CC(C)=CCC[C@]1(C)/C=C/[C@@H](OC(=O)C=C(C)C)[C@](C)(O)/C=C/C(=O)/C(CN2CCN(C)CC2)=C\C1 |  |  |  |  |  |  |  |  | < 5 min |
| CN1CCN(/C=C/C(=O)/C=C/c2cccc3c2OCO3)CC1 | > 50% | 12.9 µM | 13.2 µM | 8.14 µM | > 20 µM |  |  |  |  |
